# A selection: hits, their analogues and other compounds. The true share with any hit is near 2.9%.
# SENP8 block-1: SENP8 protease inhibitors, primary screen, biochemical, luminescence. Sentrin-specific protease 8 (Homo sapiens), Q96LD8. purified SENP8, Z-RLRGG-aminoluciferin cleavage. inhibition, % at 10 µM. hit rate 1.2% among 330,000. AID 2540, 2010; in the data active means inhibition above about 50%
# SENP6 block: SENP6 protease inhibitors, primary screen, biochemical, luminescence, uHTS. inhibition, % at 10 µM. Recombinant SENP6 catalytic domain, aminoluciferin luminescence. AID 2599, 2010. Sentrin-specific protease 6 (Homo sapiens), Q9GZR1. hit rate 1.8% among 330,000;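 active means inhibition above about 50% at the single tested dose, limit read from the data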;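 further: plate controls were DMSO wells with enzyme for no effect and DMSO wells lacking enzyme for full effect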
# Target sequence (Q9GZR1 628-1112 limits assumed): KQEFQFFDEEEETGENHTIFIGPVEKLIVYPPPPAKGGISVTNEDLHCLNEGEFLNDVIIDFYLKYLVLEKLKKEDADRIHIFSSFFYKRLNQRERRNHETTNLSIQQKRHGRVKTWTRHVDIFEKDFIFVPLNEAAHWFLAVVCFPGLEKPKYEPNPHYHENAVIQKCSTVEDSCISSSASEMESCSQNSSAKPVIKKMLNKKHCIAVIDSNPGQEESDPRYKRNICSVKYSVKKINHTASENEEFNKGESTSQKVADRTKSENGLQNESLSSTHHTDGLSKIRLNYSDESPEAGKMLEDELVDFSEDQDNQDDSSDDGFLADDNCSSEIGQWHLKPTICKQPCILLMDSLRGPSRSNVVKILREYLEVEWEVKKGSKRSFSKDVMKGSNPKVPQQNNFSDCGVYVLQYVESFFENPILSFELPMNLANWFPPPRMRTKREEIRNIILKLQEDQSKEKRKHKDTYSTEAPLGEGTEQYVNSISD
# Apaf1 inhib: inhibitors of human Apaf-1 apoptosome, primary screen, biochemical, DEVD-Rh110 fluorescence, uHTS; Apoptotic protease-activating factor 1 (Homo sapiens), O14727; reconstituted apoptosome caspase-3 activity; inhibition, % at 20 µM; hit rate 0.71% among 330,000; active means inhibition of at least 40% at 20 µM;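 further: plate controls were DMSO wells for no effect and DEVD-CHO caspase inhibitor wells for full effect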
#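 Material: reconstituted apoptosome with Apaf-1, cytochrome c, caspase-9, procaspase-3, dATP; medium: pH 7.5 Hepes buffer with CHAPS, BSA, DTT; also added: cytochrome c and DEVD-Rh110 substrate; timing: 30 min plus 50 min, RT; signal: Rh110 fluorescence intensity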
# SENP7 inh: SENP7 protease inhibitors, primary screen, biochemical, luminescence, uHTS; AID 434973, 2010; inhibition, % at 5 µM; recombinant SENP7, Z-RLRGG-aminoluciferin luminescence, 40 min; hit rate 1.5% among 330,000;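 active means inhibition above about 50% at the single test dose, limit read from the data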;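 further: plate controls were DMSO with enzyme for no effect and no enzyme buffer wells for full effect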
# SENP1 FRET inh: human SENP1 catalytic domain inhibitors, primary screen, biochemical, FRET, uHTS. inhibition, % at 10 µM. Sentrin-specific protease 1 (Homo sapiens), Q9P0U3. hit rate 0.21% among 360,000. recombinant SENP1 catalytic domain, CyPet-SUMO1-YPet FRET cleavage;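 active means inhibition at least 30% at 10 µM, raw YFP signal under a set limit, fluorescence ratio 0.5 to 1.5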;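 further: 0% = enzyme with DMSO and 100% = no enzyme wells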
#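 Material: hSENP1 catalytic domain, recombinant; medium: Tris pH 8 with BME, BSA, NP40 and catalase; compound: single concentration of 10 µM compound, 0.5% DMSO final; technique: FRET read of cyan and yellow fluorescence; timing: 50 min enzyme reaction, room temperature, light-protected; reagent: SFCypet-SUMO1-SFYpet substrate at 25 nM; control set: no-enzyme low, enzyme-DMSO high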
# SENP8 block-2: human SENP8 protease inhibitors, primary screen, biochemical, fluorescence, Nedd8 protein substrate, uHTS. Sentrin-specific protease 8 (Homo sapiens), Q96LD8. recombinant SENP8. inhibition, % at 20 µM. hit rate 0.64% among 360,000; in the data active means inhibition mostly above about 40%, no sharp cut-off; inactive means mostly below about 27%
# Apaf-1 inh conf2: Apaf-1 inhibitors, single-dose retest, confirmation, biochemical, fluorescence, DEVD-Rh110, 20 µM | AID 504614, 2011 | reconstituted apoptosome, caspase-3 DEVD-Rh110 fluorescence | shares compounds with Apaf1 inhib | inhibition, % at 20 µM | hit rate 25% among 1,800;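 active means mean inhibition of at least 40% at 20 µM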;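 further: plate controls were DMSO wells for no effect and DEVD-CHO caspase inhibitor control wells for full effect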
# Rh110 interf inh: Rh110 fluorescence interference by putative Apaf-1 inhibitors, confirmation, artefact control for Apaf-1 inhibitor project, biochemical, 20 µM. shares compounds with Apaf1 inhib. quenched caspase reaction. activation (fluorescence interference), % at 20 µM. 1,800 tested, under 10 active. AID 504615, 2011;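 active means signal rise of 40% or more at 20 µM, treated as a fluorescence artifact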
# Apaf1 inh interf: fluorescence interference of Apaf-1 inhibitor hits, dose response, artefact control for Apaf-1 inhibitor project; shares compounds with Apaf1 inhib; fluorescence interference counterscreen, Apaf-1 assay format; IC50, µM; 460 tested, under 10 active; call rule not given here
# * marks the source's active call; other numbers are inactive results; / = no result given.
SMILES,SENP8 block-1,SENP6 block,Apaf1 inhib,SENP7 inh,SENP1 FRET inh,SENP8 block-2,Apaf-1 inh conf2,Rh110 interf inh,others
C[C@H](CO)N1C[C@H](C)[C@@H](CN(C)CC2CCCCC2)Oc2c(NC(=O)CCC(F)(F)F)cccc2C1=O,-12.0,-19.4,41.2*,-7.4,0.8,0.2,18.2,16.6,
Cc1[nH][nH]c(=O)c1C(c1cc([N+](=O)[O-])ccc1O)c1c(C)[nH][nH]c1=O,/,/,/,/,1.8,25.2,/,/,
COc1ccc(C2CC(=O)Oc3c(C(CCN4CCCC(C)C4)c4ccc(N(C)C)cc4)c(OC)cc(OC)c32)cc1 (stereo unspecified),-12.0,-3.4,49.1*,1.2,-2.2,9.2,18.2,12.4,
COc1cc(CCc2ccccc2)c(C(=O)O)c(O)c1C/C=C(/C)CCC=C(C)C,/,/,43.3*,0.8,1.4,-17.3,36.8,18.0,
Cc1nn(Cc2c(F)c(F)c(F)c(F)c2F)c(C)c1NC(=O)c1ccc(COc2ccc(Cl)cc2Cl)o1,3.2,5.4,46.3*,4.5,2.4,2.0,21.0,6.2,
O=C(OCc1cc(Cl)ccc1OC(F)F)c1cncc(Br)c1,2.4,-2.3,8.3,5.3,-0.8,7.9,/,/,
CCOC(=O)c1ccc(N2CSC3=C(C#N)C(c4cccs4)CC(=O)N3C2)cc1 (stereo unspecified),15.4,9.8,54.7*,29.0,6.1,26.8,17.7,2.2,
COc1ccc(C(CCN2CCOCC2)c2c(OC)cc(OC)c3c(-c4ccccc4)cc(=O)oc23)cc1 (stereo unspecified),/,/,52.9*,-4.1,0.3,-104.5,2.0,7.2,
Nc1ccc2ncccc2c1,36.8,43.0,85.5*,9.4,0.8,-208.0,19.4,-2.7,
Cn1cccc2[nH]c(=O)nc1-2,-0.7,-8.5,-14.9,-4.1,0.6,-132.4,/,/,
CCN(CC(=O)Nc1ccc2c(c1)OCCO2)C(=O)COc1ccc(C(C)=O)cc1,/,/,/,/,2.3,14.0,/,/,
CCCN(CC(=O)Nc1ccccc1C)C(=O)COc1ccc2c(c1)CCC2,7.1,6.0,60.0*,3.6,-0.8,10.1,36.8,5.3,
NC(N)=N/N=C/c1ccc(OCc2ccccc2)c(OCc2ccccc2)c1,-15.0,-23.7,60.7*,1.8,1.2,12.8,41.9*,15.3,Apaf1 inh interf=>100
O=C(c1ccc([N+](=O)[O-])cc1)N1CCN(c2ncccn2)CC1,0.1,-12.7,-16.1,1.3,3.5,8.1,/,/,
Cc1ccc(S(=O)(=O)N2CCN(C(=O)COC(=O)c3ccc(Cl)nc3)CC2)c(C)c1,-1.1,-0.8,0.2,14.4,1.2,7.2,/,/,
CN(CC(=O)Nc1cccc(F)c1)C(=O)c1sc2ccccc2c1Cl,2.0,9.5,57.1*,5.7,-3.3,8.0,36.0,3.5,
CNC(=O)Nc1ccccc1C(=O)NCc1ccccc1,-2.3,0.1,-0.8,2.4,2.0,-28.2,/,/,
CCCCn1c(N)c(N(C)C(=O)C2CC(=O)N(Cc3ccco3)C2)c(=O)[nH]c1=O (stereo unspecified),-1.7,2.2,-5.8,2.6,-0.8,7.3,/,/,

# Screens from PubChem BioAssay.
